According to paper PMC8451793 (Journal of Orthopaedic Research, 2020):

Legend:
[1] = system: CLK-mediated phosphorylation of SRSF1, SRSF4, SRSF5, SRSF6 in rTDSCs and hMSCs; test: Western blot of phospho-SRSFs; format: cell-based, human, rat
Summary of the method: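 rTDSCs treated with test compound or DMSO for 24 h at 37°C, 5% CO2. Total protein extracted in RIPA buffer. Phospho-SRSF levels detected by Western blot with specific primary and secondary antibodies.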

hMSCs and rTDSCs = test: Tenocyte differentiation, immunostaining for tenocyte markers; format: cell-based, human, rat
Summary of the method: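 Cells incubated at 37°C, 5% CO2 with test compound across a dose range or DMSO; rTDSCs treated 4 days (representative images at 1.5 μM). Fixed and immunostained for SCXA, TNMD, TNC, MKX, THBS4 and type I/III collagens; secondary antibody alone as negative control; BMP + FGF as positive control. High-content imaging; percent of total cells marker-positive; n = 4, mean ± SD.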

## COc1ccc2c(c1)[nH]c1c(C)nccc12 [harmine]
[1]
  CLK-mediated phosphorylation of SRSF1, SRSF4, SRSF5 and SRSF6: no effects
hMSCs and rTDSCs
  Potency in promoting tenocyte differentiation relative to SM04755: less potent than SM04755
